Most compounds without a hit are left out; they make up all but 5.4% or so of the library.
T cruzi repl – T. cruzi replication inhibition. T. cruzi beta-gal in NIH3T3, luminescence, 90 h. inhibition, % (concentration not given with the values). 1.4% of 300,000 active. AID 1885;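 active = mean inhibition across valid replicates above about 55%, limit read from the data; inconclusive = mean below that limit but half or more replicates reach it; inactive = mean below it, under half of replicates reach it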;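 note: signal also drops with host cell toxicity which is not excluded here; higher percent means less beta-gal luminescence so fewer parasites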
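Assay system: NIH/3T3 fibroblasts plus reporter T. cruzi. Amount: NIH/3T3 cells, 5,000 per well. Buffer or medium: DMEM, 2% fetal bovine serum. Doses: compound pinned at 50 nL/well, DMSO. Schedule: ≥90 h infection period, 3 h prior cell attachment. Signal: luminescent β-galactosidase signal after 60 min lysis. Read-out: parasite load inhibition, %.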
aSyn UTR inh – MLPCN primary screen, SNCA 5' untranslated region; alpha-synuclein 5'UTR reporter, inhibitor activity; inhibition, % (tested at 7.5 µM); 0.82% of 300,000 active; AID 1813; in the data active = inhibition above about 60%; inconclusive = no clear call, values can overlap the other calls;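 note: H4 neuroglioblastoma cells stably carrying SNCA 5'UTR luciferase fusion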
SKKanGAS inh – inhibitors of SKKanGAS S. pyogenes growth in kanamycin (SK-promoter or general growth effect); BacTiter-Glo, 6 h; inhibition, % at 7.5 µM; 1.3% of 300,000 active;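 active = mean replicate score, as percent of positive control median, at least 50; inconclusive = mean below 50 but one replicate at or above 50; inactive = mean and every replicate below 50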;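 note: strain carries kanamycin resistance gene driven by streptokinase promoter and grows in 40 µg/ml kanamycin; loss of luminescence reflects streptokinase promoter inhibition or plain growth inhibition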
CSC inhib – blocks cancer stem cells; cancer stem cell-like cells viability, luminescence; inhibition, % at 7.5 µM; 1.1% of 300,000 active; AID 2717; in the data active = inhibition above about 75%; inconclusive = no clear call, values can overlap the other calls; tested in HMLE shEcad cells
Mdm2-MdmX inh – inhibitors of human Mdm2/MdmX interaction; O15151+Q00987; SaOS-2 split-luciferase Mdm2/MdmX complementation, luminescence; inhibition, % at 8 µM; 3% of 330,000 active; AID 485346;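 active = inhibition of at least 50% at 8 µM in the primary screen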
Mdm2-MdmX conf – confirmation of human Mdm2/MdmX interaction inhibitors | Mdm2-MdmX binding, luminescent assay | AID 489028 | 55% of 10,000 active | shares compounds with Mdm2-MdmX inh | inhibition, % at 8 µM; in the data active = inhibition above about 40%
FLuc counter – counter-screen for Mdm2/MdmX inhibitors: full-length luciferase; shares compounds with Mdm2-MdmX inh; SaOS-2 full-length luciferase counterscreen, luminescence; inhibition, % at 8 µM; 77% of 6,200 active; AID 504607;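 active = mean inhibition at 8 µM reaching about 37%, which flags the compound as non-specific, limit read from the data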;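 note: p53-null SaOS-2 cells with luciferase driven by a doxycycline-inducible promoter; compound on cells about two nights before reading with doxycycline added after day one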
Large screens that a line does not name were inactive (follow-up assays come after a bar, where shown).

Cc1ccc(NC(=O)CN(Cc2ccccc2)S(C)(=O)=O)cc1C	none
CN1CCN(C(c2ccc(Br)cc2)c2cc(Cl)c3cccnc3c2O)CC1 (stereo not given)	aSyn UTR inh 67, SKKanGAS inh 69, CSC inhib 111, Mdm2-MdmX inh 80 | Mdm2-MdmX conf 62 | FLuc counter 48
O=C(CN1C(=O)S/C(=C\C=C\c2ccccc2)C1=O)Nc1ccc(O)cc1	CSC inhib 79.2, Mdm2-MdmX inh 77.8 | Mdm2-MdmX conf 41.9 | FLuc counter 80.6
CCN(CC)c1ccc2cc(-c3nc4ccccc4[nH]3)c(=O)oc2c1	Mdm2-MdmX inh 67.2 | Mdm2-MdmX conf 47.0 | FLuc counter 44.8
COC(=O)c1ccc(/C=C/C(=O)OCC(=O)Nc2sccc2C(N)=O)cc1	none (no result: T cruzi repl, aSyn UTR inh, SKKanGAS inh)
COC(=O)c1cc(=O)n(CCc2ccccc2)c(=Nc2ccc(F)cc2)s1	none
COc1ccc(N2CCN(CCNC(=O)c3ccc4nc5ccccc5c(=O)n4c3)CC2)cc1	none (no result: CSC inhib)
CCOc1ccc(CCNC(=O)C2CCCN(C(=O)N(C)C)C2)cc1OCC (stereo not given)	none
CCOC(=O)N/N=C/C=C/c1ccccc1	none (no result: CSC inhib)
COc1cc(/C=C2\SC(=S)N(CCC(=O)Nc3ccccc3)C2=O)cc(OC)c1OC	none
O=C(N/N=C1/CCCc2ccccc21)C(c1ccccc1)c1ccccc1	Mdm2-MdmX inh 58 | Mdm2-MdmX conf inactive
COc1cc(Cl)cc(/C=C/c2ccc3ccccc3n2)c1OC(C)=O	none
O=C(NCC1CCCO1)c1cc2ccccc2cc1O (stereo not given)	none
O=C1c2cccc3cccc(c23)C(=O)N1CCN1CCN(CC(O)COc2ccc3ccccc3c2)CC1 (stereo not given)	CSC inhib 104, Mdm2-MdmX inh 67 | Mdm2-MdmX conf inactive
Cc1ccc(C(=O)OCn2ncc(Cl)c(Cl)c2=O)cc1	Mdm2-MdmX inh 90.0 (no result: CSC inhib) | Mdm2-MdmX conf 100.2 | FLuc counter inactive
COc1cc(Br)cc(/C=C/c2ccc3cccc(O)c3n2)c1O	SKKanGAS inh 101.5, CSC inhib 91.7, Mdm2-MdmX inh 80.9 | Mdm2-MdmX conf 68.2 | FLuc counter 51.0
CCN1CCN(c2ccc(Nc3ccnc4ccccc34)cc2)CC1	Mdm2-MdmX inh 87 (no result: T cruzi repl, aSyn UTR inh, SKKanGAS inh, CSC inhib) | Mdm2-MdmX conf 84 | FLuc counter inactive
O=C1C(N2CCOCC2)=C(n2nnc3ccccc32)C(=O)c2ccccc21	T cruzi repl inconclusive, aSyn UTR inh inconclusive, CSC inhib 109.8, Mdm2-MdmX inh 73.2 | Mdm2-MdmX conf inactive
Oc1cc(NCc2ccc(F)cc2)cc2cccnc12	Mdm2-MdmX inh 56 (no result: T cruzi repl, aSyn UTR inh, SKKanGAS inh, CSC inhib) | Mdm2-MdmX conf inactive
COc1ccc(-c2csc3ncnc(Cl)c23)cc1	none
COc1cccc(NC(=O)Nc2nc(SC(C)(C)C)ns2)c1	SKKanGAS inh 55, CSC inhib 96, Mdm2-MdmX inh 93 | Mdm2-MdmX conf 72 | FLuc counter 57
CCN(CC)c1nc(Nc2ccccc2)nc(Oc2ccc(=O)n(C)n2)n1	Mdm2-MdmX inh 63.5 | Mdm2-MdmX conf inactive
Cc1cc(S(=O)(=O)c2ccc([N+](=O)[O-])cn2)ccc1Br	CSC inhib 98, Mdm2-MdmX inh 99 | Mdm2-MdmX conf 99 | FLuc counter 39
O=C1[C@H]2[C@@H](c3ccc(F)cc3)N3C(=O)N(c4cccc(Br)c4)C(=O)[C@@]3(Cc3ccc(Cl)cc3)[C@H]2C(=O)N1C1CCCCC1	none
CCn1c(=S)sc2c(=O)n(CC(=O)Nc3ccccc3C(F)(F)F)c(C)nc21	Mdm2-MdmX inh 53 | Mdm2-MdmX conf inactive
CCOc1ccc(C(C(=O)NCC2CCCO2)N(Cc2cccs2)C(=O)c2snc(C(N)=O)c2N)cc1 (stereo not given)	Mdm2-MdmX inh 50.0 | Mdm2-MdmX conf 51.0 | FLuc counter 78.0
CCC(=O)Nc1c(C)nn(-c2ccc(C)c(C)c2)c1C	none
CCN(CC)S(=O)(=O)c1ccc(N2CCOCC2)c(NC(=O)c2ccc(N3CCCC3=O)cc2)c1	none
CCCC(=O)NC(c1ccco1)c1cc(Cl)c2cccnc2c1O (stereo not given)	T cruzi repl 62, SKKanGAS inh 71, Mdm2-MdmX inh 65 | Mdm2-MdmX conf 46 | FLuc counter inactive
CCOC(=O)c1c(/N=C/C2=C(O)CCCC2=O)sc(C)c1C	none
COc1cccc(C(=O)Nc2ccc3c(cc2=O)[C@@H](NC(C)=O)CCc2cc(OC)c(OC)c(OC)c2-3)c1	Mdm2-MdmX inh 70.7 | Mdm2-MdmX conf 65.5 | FLuc counter 99.0
COc1cc(/C=C/c2ccc3cccc(O)c3n2)c(Br)cc1O	T cruzi repl 55.8, SKKanGAS inh 94.4, CSC inhib 96.0, Mdm2-MdmX inh 97.5 | Mdm2-MdmX conf inactive | FLuc counter inactive
COc1cc(OC)cc(C(=O)O/N=C(\N)c2ccncc2)c1	none
Cc1cc(C)cc(OCC(O)CN2CCC(CN3C(=O)c4cccc5cccc(c45)C3=O)CC2)c1 (stereo not given)	T cruzi repl 57, Mdm2-MdmX inh 69 | Mdm2-MdmX conf inactive | FLuc counter 74
O=C(NCCc1cccs1)c1ccc(Cl)cc1	none
CSc1nc(N(C)NC(=O)c2ccccc2)c2ccccc2n1	Mdm2-MdmX inh 56 (no result: CSC inhib) | Mdm2-MdmX conf 52 | FLuc counter 69
OC(CNCCc1ccc(C(F)(F)F)cc1)COC(c1ccccc1)c1ccccc1 (stereo not given)	CSC inhib 107, Mdm2-MdmX inh 87 | Mdm2-MdmX conf 42 | FLuc counter 56
O=c1cc(C(Cl)(Cl)Cl)oc2c1ccc1ccccc12	T cruzi repl 69, CSC inhib 116, Mdm2-MdmX inh 98 | Mdm2-MdmX conf 86 | FLuc counter 52
N#CCOc1coc(CN2CCN(c3ccccc3)CC2)cc1=O	none
O=C(Nc1nnc(C2=COCCO2)o1)c1ccc(Cl)cc1	none
O=[N+]([O-])c1cccc2ccc(/C=C/c3cccc(Br)c3)nc12	none
CCCCCC(=O)N/N=C(\C)c1ccc(Cl)cc1	none
COc1ccccc1CNC(=O)C1CCC(CNS(=O)(=O)c2ccc(C)cc2)CC1 (stereo not given)	none
NC(=O)c1ccc(NC(=O)COC(=O)c2cc3ccccc3cc2O)cc1	Mdm2-MdmX inh 54.5 (no result: T cruzi repl, aSyn UTR inh, SKKanGAS inh) | Mdm2-MdmX conf inactive
CCN1/C(=C/C=C/C=C/c2sc3ccccc3[n+]2CC)Sc2ccccc21	T cruzi repl 58, aSyn UTR inh 126, SKKanGAS inh 104, Mdm2-MdmX inh 91 | Mdm2-MdmX conf 82 | FLuc counter 44
Cc1ccc(-c2cc(-c3ccccc3)nc(Cl)n2)cc1	none
CSc1nc2nccc(/C=C\c3ccccc3)n2n1	Mdm2-MdmX inh 75.2 | Mdm2-MdmX conf 66.2 | FLuc counter inactive
O=C(NCCOc1ccccc1)c1cncc(Br)c1	none

Bioassay records deposited in PubChem by several laboratories.
